Selectivity and Ki data for 15 compounds are collected here from ChEMBL document CHEMBL1132150, “Synthesis and evaluation of 3-trifluoromethyl-7-substituted-1,2,3, 4-tetrahydroisoquinolines as selective inhibitors of phenylethanolamine N-methyltransferase versus the alpha(2)-adrenoceptor” (J Med Chem, 1999).

Test [1] in a line: Selectivity determined by Ki of alpha 2 receptor / Ki of PNMT.
Test [2] deals with T1, Adrenergic receptor alpha-2 (Rattus norvegicus, UniProt P22086+P19328+P22909).
T1 sequence (P22086 whole entry): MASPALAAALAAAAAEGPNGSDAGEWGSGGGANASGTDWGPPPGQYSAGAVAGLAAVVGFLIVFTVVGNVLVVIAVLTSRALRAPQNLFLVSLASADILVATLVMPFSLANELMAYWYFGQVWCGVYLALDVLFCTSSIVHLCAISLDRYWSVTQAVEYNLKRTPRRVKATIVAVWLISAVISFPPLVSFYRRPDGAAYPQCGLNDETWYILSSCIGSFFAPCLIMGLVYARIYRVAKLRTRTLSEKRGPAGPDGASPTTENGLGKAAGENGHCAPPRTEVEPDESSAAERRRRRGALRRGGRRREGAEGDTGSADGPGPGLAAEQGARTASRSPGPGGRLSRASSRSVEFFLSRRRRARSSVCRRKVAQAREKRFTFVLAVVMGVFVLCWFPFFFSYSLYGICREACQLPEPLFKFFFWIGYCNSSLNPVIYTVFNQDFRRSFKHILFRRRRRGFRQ
T1 sequence (P19328 whole entry): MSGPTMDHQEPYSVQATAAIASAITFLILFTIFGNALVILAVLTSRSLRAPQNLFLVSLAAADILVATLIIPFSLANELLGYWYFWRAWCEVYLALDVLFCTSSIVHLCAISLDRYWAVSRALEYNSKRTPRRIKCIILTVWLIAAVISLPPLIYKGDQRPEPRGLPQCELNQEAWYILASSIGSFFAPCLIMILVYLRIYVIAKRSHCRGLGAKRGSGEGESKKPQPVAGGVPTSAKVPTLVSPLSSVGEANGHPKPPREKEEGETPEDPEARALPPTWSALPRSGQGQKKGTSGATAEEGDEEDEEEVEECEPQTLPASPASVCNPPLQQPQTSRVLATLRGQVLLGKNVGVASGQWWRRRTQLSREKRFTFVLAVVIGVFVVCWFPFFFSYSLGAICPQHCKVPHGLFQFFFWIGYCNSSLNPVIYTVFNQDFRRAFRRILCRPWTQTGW
T1 sequence (P22909 whole entry): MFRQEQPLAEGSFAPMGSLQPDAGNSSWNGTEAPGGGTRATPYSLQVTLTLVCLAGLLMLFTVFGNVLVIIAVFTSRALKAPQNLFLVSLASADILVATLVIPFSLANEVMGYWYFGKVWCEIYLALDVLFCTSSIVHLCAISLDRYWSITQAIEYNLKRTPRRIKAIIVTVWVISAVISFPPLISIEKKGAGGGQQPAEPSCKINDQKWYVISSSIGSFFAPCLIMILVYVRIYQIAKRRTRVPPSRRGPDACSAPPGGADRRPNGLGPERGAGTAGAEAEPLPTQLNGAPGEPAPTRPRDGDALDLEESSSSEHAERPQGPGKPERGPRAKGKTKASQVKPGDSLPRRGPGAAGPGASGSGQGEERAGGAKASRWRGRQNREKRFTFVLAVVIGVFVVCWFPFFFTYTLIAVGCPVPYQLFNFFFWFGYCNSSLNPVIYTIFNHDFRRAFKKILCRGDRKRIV
Briefly: Compound was tested in vitro for binding affinity against Alpha-2 adrenergic receptor using [3H]clonidine. In kind it is protein assay. The conditions noted are these: for pKi: read-out: Ki. The gist of the method: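 Rat (male Sprague–Dawley) cortex membranes, washed three times by centrifugation in 50 mM Tris/HCl pH 7.7, incubated 30 min at 25 °C with 2.0 nM [3H]clonidine and varied inhibitor concentrations. Bound ligand was collected by vacuum filtration and counted. Nonspecific binding was defined with 2 μM phentolamine. IC50 came from log–probit analysis, and Ki = IC50/(1+[clonidine]/KD).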

The target of test [3] is T2, Phenylethanolamine N-methyltransferase (Bos taurus, UniProt P10938).
T2 sequence (P10938 whole entry): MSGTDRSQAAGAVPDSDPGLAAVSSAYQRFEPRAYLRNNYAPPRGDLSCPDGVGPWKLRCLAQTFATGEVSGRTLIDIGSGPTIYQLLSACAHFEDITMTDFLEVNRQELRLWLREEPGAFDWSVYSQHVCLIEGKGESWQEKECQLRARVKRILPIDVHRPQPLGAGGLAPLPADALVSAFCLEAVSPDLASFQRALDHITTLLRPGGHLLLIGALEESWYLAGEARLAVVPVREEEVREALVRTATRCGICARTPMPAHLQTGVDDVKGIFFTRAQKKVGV
The test can be described thus: Inhibition of PNMT (Phenylethanolamine N-Methyltransferase) in vitro. The gist of the method: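 Bovine adrenal PNMT, prepared through the isoelectric precipitation step, assayed radiochemically with phenylethanolamine as the variable substrate and [3H]AdoMet as methyl donor in phosphate buffer pH 8.0. Incubation was 30 min at 37 °C, quenched with borate pH 10, and product was extracted into toluene/isoamyl alcohol and counted. Three inhibitor concentrations spanning 5-fold were run in duplicate, and Ki came from a hyperbolic fit.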

For test [4], the target named is T1, Adrenergic receptor alpha-2. Briefly: The compound was tested in vitro for binding affinity against Alpha-2 adrenergic receptor using [3H]clonidine. In kind it is protein assay. The gist of the method:
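Rat cortex membranes from male Sprague–Dawley rats, homogenized in ice-cold 50 mM Tris/HCl (pH 7.7 at 25 °C), washed by three 50000g spins. [³H]clonidine final 2.0 nM, varying inhibitor levels, 25 °C for 30 min. Filtration and scintillation counting. Nonspecific binding with 2 μM phentolamine. IC50 by log–probit analysis, Ki = IC50/(1 + [clonidine]/KD). Tested as HCl or HBr salts.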

The target is the same in test [5]. Briefly: The compound was tested in vitro for binding affinity against Alpha-2 adrenergic receptor using [3H]clonidine, A precipitate was noted at 1000 uM. In kind it is protein assay.

What is called pKi is the Ki on a negative log10 scale, so that one unit is a factor of ten. As a reminder, the Ki is a dissociation constant, usually derived from enzyme kinetics or from competition with a known ligand.

pKi: −log10 of the molar value.

The compound `OCC1Cc2ccccc2CN1` (stereo not drawn) had a Selectivity in test [1] of 6. In addition, in test [2], the negative-log Ki (pKi) is 5.18.

`FC(F)(F)C1Cc2ccccc2CN1` (stereo not drawn): the Selectivity in test [1] was 27. In addition, the negative logarithm of the Ki (pKi) in test [3] was 4.82.

Compound `COc1ccc2c3c([nH]c2c1)C=NCC3` [CGS-19281A] registered a Selectivity in test [1] of 4.4. The same compound displayed a Ki in test [4] of 12 µM. In test [3], this compound showed a pKi of 5.57.

As for `FC(F)(F)C1Cc2ccc(Br)cc2CN1` (stereo not drawn), the Selectivity in test [1] was more than 1900. For the same compound, the Ki in test [5] was more than 1000 µM.

`c1ccc2c(c1)CCNC2` had a Selectivity in test [1] of 0.035.

On to `CS(=O)(=O)c1ccc2c(c1)CNC(CO)C2` (stereo not drawn), for which, in test [1], the Selectivity was 1000. Also, the pKi in test [2] is 3.18.

Regarding `CC1Cc2ccccc2CN1` (stereo not drawn), the Selectivity in test [1] came out at 0.36.

Turning to `O=[N+]([O-])c1ccc2c(c1)CNC(C(F)(F)F)C2` (stereo not drawn), the Selectivity in test [1] amounted to 700. Further, the Ki in test [2] amounted to 1400 µM. Further, in test [3], the pKi is 5.70.

`CS(=O)(=O)c1ccc2c(c1)CNC(C(F)(F)F)C2` (stereo not drawn): in test [1], the Selectivity came out at 110. Besides, the negative logarithm of the Ki (pKi) in test [3] is 4.44.

The compound `Clc1ccc2c(c1Cl)CNCC2` yielded a Selectivity in test [1] of 0.095. This compound also had a negative logarithm of the Ki (pKi) in test [3] of 6.66.

With `N#Cc1ccc2c(c1)CNC(C(F)(F)F)C2` (stereo not drawn), the Selectivity in test [1] was determined as 220.

In turn, `COCC1Cc2ccccc2CN1` (stereo not drawn) had a Selectivity in test [1] of 0.3. The pKi in test [2] was 5.55.

Consider `NS(=O)(=O)c1ccc2c(c1)CNC(CO)C2` (stereo not drawn), for which, in test [1], the Selectivity turned out to be 4100. For the same compound, in test [4] (read-out: Ki), the pKi is 2.85.

`CCC1Cc2ccccc2CN1` (stereo not drawn): the Selectivity in test [1] came out at 0.028. Also, the Ki in test [4] worked out at 0.67 µM.

For the compound `Clc1ccc2c(c1Cl)CNCCC2`, the Ki in test [4] is 4.5 µM.
